In ChEMBL document CHEMBL2401720, “Synthesis and structure-activity relationship studies of O-biphenyl-3-yl carbamates as peripherally restricted fatty acid amide hydrolase inhibitors” (J Med Chem, 2013):
Active and inactive are the calls of the source. The rule behind the calls is not given here.

Tests used:
Mus musculus [1] = test: In vivo inhibition of FAAH in Swiss Webster mouse liver using [3H]-ethanolamine as substrate at 1 mg/kg, ip after 1 hr by liquid scintillation counting analysis relative to control; format: functional; conditions: route intraperitoneal
Mus musculus [2] = test: In vivo inhibition of FAAH in Swiss Webster mouse brain using [3H]-ethanolamine as substrate at 40 mg/kg, sc after 1 hr by liquid scintillation counting analysis in presence of Abcg2 inhibitor Ko-143; format: functional, organism-based; design: dose 40 mg/kg
Mus musculus [3] = test: In vivo inhibition of FAAH in sc dosed Swiss Webster mouse brain using [3H]-ethanolamine as substrate after 1 hr by liquid scintillation counting analysis; format: functional, organism-based
Mus musculus [4] = test: In vivo inhibition of FAAH in Swiss Webster mouse brain using [3H]-ethanolamine as substrate at 1 mg/kg, ip after 1 hr by liquid scintillation counting analysis relative to control; format: functional; conditions: route intraperitoneal
Mus musculus [5] = test: In vivo inhibition of FAAH in ip dosed Swiss Webster mouse brain using [3H]-ethanolamine as substrate after 1 hr by liquid scintillation counting analysis; format: functional
[6] = target: T1, Fatty-acid amide hydrolase 1 (Rattus norvegicus, UniProt P97612); test: Inhibition of Wistar rat brain FAAH using [3H]-ethanolamine as substrate preincubated for 20 mins followed by substrate addition by liquid scintillation counting analysis
T1 sequence (P97612 whole entry): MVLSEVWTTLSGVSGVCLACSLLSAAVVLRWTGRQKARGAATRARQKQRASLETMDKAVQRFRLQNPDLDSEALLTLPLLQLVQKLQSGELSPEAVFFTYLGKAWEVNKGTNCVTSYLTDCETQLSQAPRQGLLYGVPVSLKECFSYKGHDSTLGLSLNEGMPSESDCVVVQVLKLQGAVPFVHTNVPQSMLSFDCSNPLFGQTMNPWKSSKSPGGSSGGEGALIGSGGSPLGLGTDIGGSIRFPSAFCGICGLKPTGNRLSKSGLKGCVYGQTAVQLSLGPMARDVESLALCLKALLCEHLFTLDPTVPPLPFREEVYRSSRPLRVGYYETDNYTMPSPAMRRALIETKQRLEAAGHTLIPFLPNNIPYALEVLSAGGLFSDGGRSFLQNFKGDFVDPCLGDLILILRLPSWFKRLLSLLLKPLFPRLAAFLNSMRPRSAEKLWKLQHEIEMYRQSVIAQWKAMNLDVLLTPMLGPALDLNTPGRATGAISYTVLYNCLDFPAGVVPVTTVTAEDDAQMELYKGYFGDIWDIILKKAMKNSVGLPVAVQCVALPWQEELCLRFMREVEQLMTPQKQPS
In short: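 FAAH source was the membrane homogenate of Wistar rat brain (50 μg protein). It was preincubated with inhibitor for 20 min at 37°C, then incubated 30 min at 37°C in Tris 50 mM pH 7.5 with 0.05% fatty acid-free BSA, 10 μM anandamide and anandamide[ethanolamine-3H]. The reaction was stopped with chloroform/methanol (1:1), and aqueous-layer radioactivity was counted by liquid scintillation to give IC50.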

Mus musculus [7] = test: In vivo inhibition of FAAH in Swiss Webster mouse brain using [3H]-ethanolamine as substrate at 75 mg/kg, sc after 1 hr by liquid scintillation counting analysis; format: functional, organism-based; design: dose 75 mg/kg
Mus musculus [8] = test: In vivo inhibition of FAAH in ip dosed Swiss Webster mouse liver; format: functional
Mus musculus [9] = test: In vivo inhibition of FAAH in Swiss Webster mouse brain using [3H]-ethanolamine as substrate at 25 mg/kg, sc after 1 hr by liquid scintillation counting analysis in presence of Abcg2 inhibitor Ko-143; format: functional, organism-based; design: dose 25 mg/kg
In short: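 Adult male Swiss-Webster mice (25-30 g) got Ko-143 (15 mg/kg, i.p., in saline/PEG400/Tween80 18:1:1 with 30% DMSO) 20 min before a single s.c. dose of inhibitor in the same vehicle without DMSO. Brain taken 1 h later and homogenate supernatant (1000 × g) assayed: 37°C, 30 min, pH 7.5 Tris, 0.05% BSA, 10 μM anandamide plus [ethanolamine-3H]anandamide, aqueous-phase scintillation counting; mean ± s.e.m., n = 3-4.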

Mus musculus [10] = test: In vivo inhibition of FAAH in ip dosed Swiss Webster mouse peripheral tissue; format: functional

Structure (SMILES) | inhibition in vivo at 1 mg/kg (Mus musculus [1]) [%] | inhibition (Mus musculus [2]) | inhibition (Mus musculus [3]) | inhibition in vivo at 1 mg/kg (Mus musculus [4]) [%] | ED50 (Mus musculus [5]) [mg/kg] | IC50 [6] [nM] | inhibition (Mus musculus [7]) | ED50 (Mus musculus [8]) [mg/kg] | inhibition (Mus musculus [9]) | ED50 (Mus musculus [10]) [mg/kg]
NC(=O)c1cccc(-c2cc(O)cc(OC(=O)NC3CCCCC3)c2)c1 | 89.5 | Active | Dose-dependent effect | -4.2 | 75 |  |  |  |  | 
CC(O)c1cccc(-c2cc(OC(=O)NC3CCCCC3)ccc2O)c1 (stereo not given) | 80.9 |  |  | 89.6 |  | 2 |  |  |  | 
NC(=O)c1cccc(-c2cc(OC(=O)NC3CCCCC3)ccc2C(=O)O)c1 | 86.3 | inactive | Dose-dependent effect | -2.1 |  |  | inactive |  |  | 
NC(=O)c1cccc(-c2cc(OC(=O)NC3CCCCC3)ccc2O)c1 | 91.7 |  | Dose-dependent effect | -3 | 40 |  |  | 0.2 | Active | 0.2
